Our source for the Bmax, Ki and Kd values is ChEMBL document CHEMBL1150367, “High specific activity tritium-labeled N-(2-methoxybenzyl)-2,5-dimethoxy-4-iodophenethylamine (INBMeO): a high-affinity 5-HT2A receptor-selective agonist radioligand” (Bioorg Med Chem, 2008).

Molecules are shown by their SMILES.

Assay [1] concerns the target T1, 5-hydroxytryptamine receptor 2A (Homo sapiens, UniProt P28223). In words: Binding affinity to human 5HT2A receptor expressed in human A549 cells. It is filed as cell-based. Particulars: for Bmax: tested as the 3H-labelled form. A digest of the protocol: (§1)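 Incubated 60 min at 25 °C in 50 mM Tris, 4 mM MgCl2, pH 7.4, with 1% BSA. Nonspecific defined by 10 μM cinanserin; filtration and scintillation counting.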

The target of assay [2] is T1, 5-hydroxytryptamine receptor 2A. In words: Binding affinity to human 5HT2A receptor expressed in human HEK293 cells. The following applies: for Bmax: tested as the 3H-labelled form. It is filed as cell-based. A digest of the protocol:
as §1

The target of assay [3] is Sodium-dependent serotonin transporter (Homo sapiens, UniProt P31645). In words: Binding affinity to serotonin uptake transporter.
The target of assay [4] is 5-hydroxytryptamine receptor 7 (Homo sapiens, UniProt P34969). In words: Binding affinity to 5HT7 receptor.
Chain of 5-hydroxytryptamine receptor 7 (P34969 whole entry): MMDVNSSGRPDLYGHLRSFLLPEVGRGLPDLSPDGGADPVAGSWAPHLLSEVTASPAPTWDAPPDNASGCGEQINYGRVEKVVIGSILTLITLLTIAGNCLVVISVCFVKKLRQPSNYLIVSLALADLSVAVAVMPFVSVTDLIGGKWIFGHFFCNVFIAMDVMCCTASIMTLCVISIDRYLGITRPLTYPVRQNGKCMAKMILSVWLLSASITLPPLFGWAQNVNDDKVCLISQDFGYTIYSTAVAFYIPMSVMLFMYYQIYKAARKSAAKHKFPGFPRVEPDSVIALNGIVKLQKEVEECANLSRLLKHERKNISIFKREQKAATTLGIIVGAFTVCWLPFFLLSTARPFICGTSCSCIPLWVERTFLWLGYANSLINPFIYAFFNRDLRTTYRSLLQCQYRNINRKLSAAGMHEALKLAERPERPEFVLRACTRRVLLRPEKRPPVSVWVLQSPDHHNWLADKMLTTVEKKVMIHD
A further assay addresses Mu-type opioid receptor (Homo sapiens, UniProt P35372). In words: Binding affinity to mu opioid receptor.
The target in assay [5] is Muscarinic acetylcholine receptor M4 (Homo sapiens, UniProt P08173). In words: Binding affinity to muscarinic M4 receptor.
Chain of Muscarinic acetylcholine receptor M4 (P08173 whole entry): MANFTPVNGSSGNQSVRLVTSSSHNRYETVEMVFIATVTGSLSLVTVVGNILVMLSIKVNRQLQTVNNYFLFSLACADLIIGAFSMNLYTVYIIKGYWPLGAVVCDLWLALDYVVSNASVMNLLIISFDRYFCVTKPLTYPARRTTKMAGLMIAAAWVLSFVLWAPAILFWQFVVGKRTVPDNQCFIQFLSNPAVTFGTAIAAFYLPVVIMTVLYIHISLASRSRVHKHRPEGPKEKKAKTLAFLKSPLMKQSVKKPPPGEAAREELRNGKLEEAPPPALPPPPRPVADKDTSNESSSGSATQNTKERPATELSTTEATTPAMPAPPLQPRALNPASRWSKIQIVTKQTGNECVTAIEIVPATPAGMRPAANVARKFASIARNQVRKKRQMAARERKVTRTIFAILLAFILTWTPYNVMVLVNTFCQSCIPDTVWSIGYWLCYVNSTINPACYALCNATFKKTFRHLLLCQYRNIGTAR
The target in assay [6] is Muscarinic acetylcholine receptor M5 (Homo sapiens, UniProt P08912). In words: Binding affinity to muscarinic M5 receptor.
Chain of Muscarinic acetylcholine receptor M5 (P08912 whole entry): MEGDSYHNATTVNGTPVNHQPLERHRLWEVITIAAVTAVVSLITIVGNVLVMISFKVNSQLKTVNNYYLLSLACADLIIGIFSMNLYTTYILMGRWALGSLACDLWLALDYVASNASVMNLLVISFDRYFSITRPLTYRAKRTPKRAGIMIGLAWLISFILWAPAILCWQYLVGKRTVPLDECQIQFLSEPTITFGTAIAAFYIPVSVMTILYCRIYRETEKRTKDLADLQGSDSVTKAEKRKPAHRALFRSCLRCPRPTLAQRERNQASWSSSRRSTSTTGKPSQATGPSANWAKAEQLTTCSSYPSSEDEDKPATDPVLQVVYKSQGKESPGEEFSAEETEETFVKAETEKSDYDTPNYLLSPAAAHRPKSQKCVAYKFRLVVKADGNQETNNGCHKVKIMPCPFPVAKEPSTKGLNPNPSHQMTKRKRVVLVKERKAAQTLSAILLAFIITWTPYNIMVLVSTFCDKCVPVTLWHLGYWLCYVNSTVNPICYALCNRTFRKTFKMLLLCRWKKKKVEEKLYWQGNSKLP
The target of assay [7] is Delta-type opioid receptor (Homo sapiens, UniProt P41143). In words: Binding affinity to delta opioid receptor.
Another assay concerns the target D(2) dopamine receptor (Homo sapiens, UniProt P14416). In words: Binding affinity to dopamine D2 receptor.
A further assay has as its target D(1A) dopamine receptor (Homo sapiens, UniProt P21728). In words: Binding affinity to dopamine D1 receptor.
Assay [8] has as its target 5-hydroxytryptamine receptor 2B (Homo sapiens, UniProt P41595). In words: Binding affinity to 5HT2B receptor.
In another assay the target is Histamine H2 receptor (Homo sapiens, UniProt P25021). In words: Binding affinity to histamine H2 receptor.
The next assay addresses Histamine H3 receptor (Homo sapiens, UniProt Q9Y5N1). In words: Binding affinity to histamine H3 receptor.
Assay [9] has as its target Alpha-1A adrenergic receptor (Homo sapiens, UniProt P35348). In words: Binding affinity to alpha 1A adrenergic receptor.
The target in assay [10] is 5-hydroxytryptamine receptor 1D (Homo sapiens, UniProt P28221). In words: Binding affinity to 5HT1D receptor.
The target in assay [11] is Sodium-dependent dopamine transporter (Homo sapiens, UniProt Q01959). In words: Binding affinity to dopamine uptake transporter.
Another assay has as its target D(1B) dopamine receptor (Homo sapiens, UniProt P21918). In words: Binding affinity to dopamine D5 receptor.
For assay [12], the target named is 5-hydroxytryptamine receptor 5A (Homo sapiens, UniProt P47898). In words: Binding affinity to 5HT5A receptor.
The target in assay [13] is Kappa-type opioid receptor (Homo sapiens, UniProt P41145). In words: Binding affinity to kappa opioid receptor.
Chain of Kappa-type opioid receptor (P41145 whole entry): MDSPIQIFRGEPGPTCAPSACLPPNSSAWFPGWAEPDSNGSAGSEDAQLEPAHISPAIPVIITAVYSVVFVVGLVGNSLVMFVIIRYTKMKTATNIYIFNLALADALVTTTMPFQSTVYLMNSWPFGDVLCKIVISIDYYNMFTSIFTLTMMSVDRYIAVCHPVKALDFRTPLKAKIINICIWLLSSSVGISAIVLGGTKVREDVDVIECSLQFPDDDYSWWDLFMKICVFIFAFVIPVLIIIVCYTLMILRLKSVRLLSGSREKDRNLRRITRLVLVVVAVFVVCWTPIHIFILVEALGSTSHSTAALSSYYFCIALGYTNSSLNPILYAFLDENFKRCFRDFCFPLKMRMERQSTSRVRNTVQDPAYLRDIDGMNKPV
Another assay deals with Histamine H1 receptor (Homo sapiens, UniProt P35367). In words: Binding affinity to histamine H1 receptor.
In assay [14] the target is Muscarinic acetylcholine receptor M3 (Homo sapiens, UniProt P20309). In words: Binding affinity to muscarinic M3 receptor.
Chain of Muscarinic acetylcholine receptor M3 (P20309 whole entry): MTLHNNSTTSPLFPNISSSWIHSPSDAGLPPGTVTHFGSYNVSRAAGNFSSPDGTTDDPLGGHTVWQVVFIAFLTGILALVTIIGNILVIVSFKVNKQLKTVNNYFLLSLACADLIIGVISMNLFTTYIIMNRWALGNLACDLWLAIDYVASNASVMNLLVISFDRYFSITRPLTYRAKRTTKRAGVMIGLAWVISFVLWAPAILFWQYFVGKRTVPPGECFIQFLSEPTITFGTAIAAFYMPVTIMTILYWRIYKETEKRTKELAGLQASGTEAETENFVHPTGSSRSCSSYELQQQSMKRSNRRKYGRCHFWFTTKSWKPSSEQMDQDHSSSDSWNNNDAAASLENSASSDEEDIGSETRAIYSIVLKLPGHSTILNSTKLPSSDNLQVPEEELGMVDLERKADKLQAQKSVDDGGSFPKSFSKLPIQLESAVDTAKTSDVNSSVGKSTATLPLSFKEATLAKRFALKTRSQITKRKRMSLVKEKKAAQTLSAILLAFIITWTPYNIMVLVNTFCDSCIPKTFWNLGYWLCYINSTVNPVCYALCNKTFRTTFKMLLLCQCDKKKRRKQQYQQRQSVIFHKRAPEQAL
Assay [15] has as its target 5-hydroxytryptamine receptor 6 (Homo sapiens, UniProt P50406). In words: Binding affinity to 5HT6 receptor.
The target in assay [16] is 5-hydroxytryptamine receptor 2C (Homo sapiens, UniProt P28335). In words: Binding affinity to 5HT2C receptor.
The target of assay [17] is 5-hydroxytryptamine receptor 3A (Homo sapiens, UniProt P46098). In words: Binding affinity to 5HT3 receptor.
Chain of 5-hydroxytryptamine receptor 3A (P46098 whole entry): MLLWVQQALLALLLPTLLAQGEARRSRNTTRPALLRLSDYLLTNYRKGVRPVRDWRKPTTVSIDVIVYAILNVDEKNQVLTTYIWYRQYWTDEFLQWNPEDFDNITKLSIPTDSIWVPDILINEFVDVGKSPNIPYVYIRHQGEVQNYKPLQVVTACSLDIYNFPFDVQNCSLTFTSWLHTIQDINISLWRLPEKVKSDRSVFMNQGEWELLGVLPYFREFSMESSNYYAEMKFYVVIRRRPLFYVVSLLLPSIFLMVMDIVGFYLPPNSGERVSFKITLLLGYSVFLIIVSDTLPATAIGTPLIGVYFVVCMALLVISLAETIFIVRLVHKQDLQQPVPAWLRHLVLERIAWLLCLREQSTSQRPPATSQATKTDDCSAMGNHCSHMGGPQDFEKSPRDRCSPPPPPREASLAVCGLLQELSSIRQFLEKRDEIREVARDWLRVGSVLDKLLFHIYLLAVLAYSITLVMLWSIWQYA
The target in assay [18] is Muscarinic acetylcholine receptor M1 (Homo sapiens, UniProt P11229). In words: Binding affinity to muscarinic M1 receptor.
Assay [19] has as its target Muscarinic acetylcholine receptor M2 (Homo sapiens, UniProt P08172). In words: Binding affinity to muscarinic M2 receptor.
The target of the next assay is D(3) dopamine receptor (Homo sapiens, UniProt P35462). In words: Binding affinity to dopamine D3 receptor.
The target of assay [20] is 5-hydroxytryptamine receptor 1B (Homo sapiens, UniProt P28222). In words: Binding affinity to 5HT1B receptor.
Assay [21] deals with 5-hydroxytryptamine receptor 1A (Homo sapiens, UniProt P08908). In words: Binding affinity to 5HT1A receptor.
Assay [22] addresses 5-hydroxytryptamine receptor 1E (Homo sapiens, UniProt P28566). In words: Binding affinity to 5HT1E receptor.
Assay [23] addresses T1, 5-hydroxytryptamine receptor 2A. In words: Displacement of [3H]INBMeO from human 5HT2A receptor expressed in human HEK293 cells. It is filed as cell-based.
For assay [24] the target is unchanged. In words: Displacement of [3H]ketanserin from human 5HT2A receptor expressed in human A549 cells. In kind it is cell-based.
Assay [25] has the same target. In words: Displacement of [3H]ketanserin from human 5HT2A receptor expressed in human HEK293 cells. In kind it is cell-based.
Assay [26] shares this target. In words: Displacement of [3H]INBMeO from human 5HT2A receptor expressed in human A549 cells. In kind it is cell-based.

T1 sequence (P28223 whole entry): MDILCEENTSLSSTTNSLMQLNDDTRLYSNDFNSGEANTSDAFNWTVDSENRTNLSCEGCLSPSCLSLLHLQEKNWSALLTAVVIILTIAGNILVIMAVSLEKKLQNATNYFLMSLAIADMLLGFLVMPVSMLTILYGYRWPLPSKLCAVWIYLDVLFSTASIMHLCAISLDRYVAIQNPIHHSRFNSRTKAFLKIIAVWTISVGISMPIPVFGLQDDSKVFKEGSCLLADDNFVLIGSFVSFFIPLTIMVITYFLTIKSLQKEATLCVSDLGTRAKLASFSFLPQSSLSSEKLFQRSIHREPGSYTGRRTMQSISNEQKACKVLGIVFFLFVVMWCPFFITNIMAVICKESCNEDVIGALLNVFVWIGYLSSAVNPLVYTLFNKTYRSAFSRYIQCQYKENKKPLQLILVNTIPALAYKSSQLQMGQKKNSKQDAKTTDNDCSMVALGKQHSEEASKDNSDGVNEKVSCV
Chain of 5-hydroxytryptamine receptor 2B (P41595 whole entry): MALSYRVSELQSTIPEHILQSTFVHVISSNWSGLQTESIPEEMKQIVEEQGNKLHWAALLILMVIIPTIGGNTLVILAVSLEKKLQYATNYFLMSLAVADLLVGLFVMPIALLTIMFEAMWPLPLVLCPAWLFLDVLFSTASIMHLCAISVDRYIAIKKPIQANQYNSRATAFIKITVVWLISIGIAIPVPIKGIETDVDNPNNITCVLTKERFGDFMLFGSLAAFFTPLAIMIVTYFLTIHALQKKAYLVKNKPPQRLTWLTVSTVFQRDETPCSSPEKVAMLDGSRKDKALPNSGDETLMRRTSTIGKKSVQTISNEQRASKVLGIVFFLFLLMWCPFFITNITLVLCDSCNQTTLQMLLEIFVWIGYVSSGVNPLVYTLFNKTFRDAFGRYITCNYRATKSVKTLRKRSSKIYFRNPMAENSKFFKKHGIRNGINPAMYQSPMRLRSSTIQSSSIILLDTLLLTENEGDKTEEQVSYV
Chain of Histamine H3 receptor (Q9Y5N1 whole entry): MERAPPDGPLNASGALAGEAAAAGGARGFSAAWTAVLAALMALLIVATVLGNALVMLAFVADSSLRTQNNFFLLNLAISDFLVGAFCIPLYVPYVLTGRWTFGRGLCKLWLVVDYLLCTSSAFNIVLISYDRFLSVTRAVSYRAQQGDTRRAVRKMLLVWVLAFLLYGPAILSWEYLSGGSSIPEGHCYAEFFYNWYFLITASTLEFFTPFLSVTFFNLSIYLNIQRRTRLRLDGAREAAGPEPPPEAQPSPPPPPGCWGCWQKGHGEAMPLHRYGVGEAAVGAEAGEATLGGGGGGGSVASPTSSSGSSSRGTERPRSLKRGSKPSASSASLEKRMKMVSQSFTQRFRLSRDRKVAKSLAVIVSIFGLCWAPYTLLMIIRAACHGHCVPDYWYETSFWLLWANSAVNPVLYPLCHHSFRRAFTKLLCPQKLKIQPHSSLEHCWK
Chain of Mu-type opioid receptor (P35372 whole entry): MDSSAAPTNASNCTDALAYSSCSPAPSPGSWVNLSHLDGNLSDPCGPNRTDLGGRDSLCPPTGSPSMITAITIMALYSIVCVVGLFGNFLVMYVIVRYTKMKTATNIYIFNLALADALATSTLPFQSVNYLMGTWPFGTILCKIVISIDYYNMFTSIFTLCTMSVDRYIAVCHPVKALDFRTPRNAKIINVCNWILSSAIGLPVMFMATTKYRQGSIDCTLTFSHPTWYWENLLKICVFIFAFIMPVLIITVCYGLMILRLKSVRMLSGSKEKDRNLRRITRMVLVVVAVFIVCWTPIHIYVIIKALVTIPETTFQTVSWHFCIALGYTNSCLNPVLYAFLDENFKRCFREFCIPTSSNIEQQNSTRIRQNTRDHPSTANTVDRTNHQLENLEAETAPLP

As for `O=C(c1ccc(F)cc1)C1CCN(CCn2c(=O)[nH]c3ccccc3c2=O)CC1`, the Bmax amounted to 890 fmol/mg in [1] and 3260 fmol/mg in assay [2].
In the same order, the values of `COc1cc(CCNCc2ccccc2OC)c(OC)cc1I` are 480 fmol/mg and 2210 fmol/mg.
For the molecule `[3H]C([3H])([3H])Oc1cc(I)c(OC)cc1CCNCc1ccccc1OC([3H])([3H])[3H]`, the Ki in assay [3] was above 500 nM; in [4], above 500 nM; on Mu-type opioid receptor it was 82 nM; in [5] it was above 500 nM; in assay [6] it was above 500 nM; in [7], above 500 nM. The Ki at D(2) dopamine receptor was above 500 nM; at D(1A) dopamine receptor it was above 500 nM; in [8] it was 231 nM; at Histamine H2 receptor it was above 500 nM; on Histamine H3 receptor, above 500 nM; in assay [9] it was above 500 nM. The Ki in assay [10] is above 500 nM; in assay [11], above 500 nM; on D(1B) dopamine receptor it was above 500 nM; in assay [12], above 500 nM; in assay [13], 288 nM; on Histamine H1 receptor it was 189 nM. The Ki was above 500 nM in assay [14]; 73 nM in assay [15]; 2 nM in assay [16]; above 500 nM in assay [17]; above 500 nM in assay [18]; above 500 nM in [19]. Moreover, the Ki (on D(3) dopamine receptor; in assay [20]; in assay [21]; in assay [22]) was above 500 nM each time. For the same molecule, the Kd in assay [1] came out at 0.097 nM; in assay [2] it was 0.15 nM.
Take `CN(C)CCCSc1ccccc1NC(=O)/C=C/c1ccccc1` [CINANSERIN]: the Ki is 22 nM in assay [23], 17 nM in assay [24], 13 nM in assay [25] and 24 nM in assay [26].
